For 40 compounds, cytotoxicity results are on record in ChEMBL document CHEMBL4513216, “Probing the Open Global Health Chemical Diversity Library for Multistage-Active Starting Points for Next-Generation Antimalarials” (ACS Infect Dis, 2020).

A short description of the data set: Toxicity liver stage against HepG2, at 10uM. In kind it is cell-based. Details: test concentration 10 uM, cell line HepG2-A16-CD81EGFP. The note with it: human, HepG2-A16-CD81EGFP cells; read-out: INHIBITION
An outline of the steps:
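Uninfected HepG2-A16-CD81EGFP cells, 3 × 10^3 per well, 1536-well, plated on prespotted compound at 10 μM final, parasite-free screening media added to match infected plates; puromycin 10 μM positive, DMSO 0.5% negative; run in parallel with 48 h PbLuc assay at 37 °C, 5% CO2; viability by CellTiter-Glo luminescence, normalized to controls.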
As for `O=C1CC(c2ccncc2)c2c(c(C(=O)O)cn2-c2ccccc2)N1` (stereo not given), the cytotoxicity at 10 µM is -3.7%.
For `O=C(NC1CCCCC1)c1ccc(Oc2ccc3nncn3n2)cc1`, the cytotoxicity at 10 µM came out at 2.17%.
For `COc1cccc2sc(N3CCN(C(=O)c4cc(C)on4)CC3)nc12`, the cytotoxicity at 10 µM is 6.21%.
As to `Cc1nnc(C2CCN(C(=O)c3ccsc3)CC2)s1`, the cytotoxicity at 10 µM turned out to be 10.5%.
The result for `CN(C)CCN1C(=O)CO[C@@H]2CN(c3ncc(F)cn3)C[C@H]21` reads 0.81%; that for `Cc1cc(C(=O)N2C[C@@H]3COC[C@]3(c3nnc(C4CC4)o3)C2)on1`, -10%; that for `O=C(NCCc1cc2nc(-c3ccncc3)ccn2n1)C1CCOCC1`, 4.59%.
For `CCc1onc(C)c1C(=O)N1CCC(c2cc3ncccc3cn2)CC1`, the cytotoxicity at 10 µM amounted to 1.68%.
The figure for `CNC(=O)c1cn[nH]c1C1(C)CCCN(Cc2ccccn2)C1` (stereo not given) is -10.5%; for `Cc1nc(Nc2nncs2)cc(C2CCCN2C)n1` (stereo not given) it is -22.6%; for `Cc1cc(N)nc(C2(C)CCCN2C(=O)c2cnccn2)n1` (stereo not given) it is -27.1%.
For `O=C(c1cscn1)N1CCC(O)(Cn2ccc3ccncc32)CC1`, the cytotoxicity at 10 µM was -18.2%.
Regarding `O=C(C1CCOCC1)N1CCC(O)(Cn2ccc3ccncc32)CC1`, the cytotoxicity at 10 µM was -19.8%.
As for `COCCNC(=O)c1ccccc1-n1cc(CN)cn1`, the cytotoxicity at 10 µM is -23.6%.
In the case of `Cc1cc(N(C)C)nc(NC2CCc3nc(C)nn3C2)n1` (stereo not given), the cytotoxicity at 10 µM stood at 5.56%.
The result for `CC(C)n1nnnc1-c1ccc(NC(=O)N(C)CCN(C)C)cc1F` reads -2.71%.
The figure for `O=C(NCC(=O)N1CCCCC1)c1sccc1C1CC1` is -136%; for `Cc1cc(CNC(=O)NCCC(=O)N2CCCc3ccccc32)no1` it is -4.09%; for `CC(NC(=O)CNc1cc2c(cc1Cl)NC(=O)CO2)c1ccco1` (stereo not given) it is -0.0162%.
The figure for `COCC(=O)N1CCCC1c1cccc(C)c1C` (stereo not given) is -1.32%.
Turning to `Cn1cccc1C(=O)NS(=O)(=O)c1cnn(-c2ccccc2F)c1`, the cytotoxicity at 10 µM was -7.83%.
Take `Cn1cc(CNCCc2nccs2)c(-c2cccnc2)n1`: the cytotoxicity at 10 µM turned out to be 1.83%.
The figure for `O=S(=O)(NCCSc1nccn1C1CC1)c1ccccc1` is -9.34%; for `N#Cc1ccc(CN(CC(N)=O)Cc2cccc(F)c2)cc1` it is -2.01%.
The result for `COc1cccc(CNc2cccnc2-n2cccn2)c1OC` reads 1%.
The figure for `CS(=O)(=O)CCC(=O)NC(Cc1ccccc1)C1CC1` (stereo not given) is 11.4%; for `CN(CCc1ccc2c(c1)CCO2)CC1CCS(=O)(=O)C1` (stereo not given) it is 7.33%; for `Cc1cc(C(=O)N2CCn3cc(CN4CCCCC4)nc3C2)no1` it is -77.3%.
`CCCC(=O)Nc1ccc(CC(=O)N(C)CCc2cn[nH]c2)cc1`: the cytotoxicity at 10 µM is 4.84%.
With `COCCC1(CO)CCCN(Cc2cc(C(F)(F)F)ccc2F)C1` (stereo not given), the cytotoxicity at 10 µM was -141%.
In the case of `CCOCCC(=O)N1CCCCC1CCn1cccn1` (stereo not given), the cytotoxicity at 10 µM was -0.168%.
The result for `CNc1nc2c(c(C(=O)N3CCCC3)n1)CN(Cc1ccco1)CC2` reads -113%; that for `COC(=O)c1cccc(C(=O)N2CCCCC2CCn2ccnc2C)c1` (stereo not given), 14.5%; that for `CCN(CC)CC1CCN(C(=O)CCn2cccn2)CC1`, -13.3%.
On to `CC(C)CCN(C(=O)c1nc(S(C)(=O)=O)n2ccccc12)C1CC1`, for which the cytotoxicity at 10 µM is -2.63%.
For the compound `Cc1ncc(Cl)c(C(=O)N2CCCC(n3nc(C)nc3C)C2)n1` (stereo not given), the cytotoxicity at 10 µM is -0.426%.
Take `Cc1cc(NC(=O)CN2CCN(c3nccs3)C(C)C2)n(C)n1` (stereo not given): the cytotoxicity at 10 µM was -4.2%.
Regarding `c1cncc(-c2nccc(CN3CCC(N4CCCCC4)CC3)n2)c1`, the cytotoxicity at 10 µM was -26%.
For `COc1ccc(CN2CCO[C@H]3CN(C4CCC4)CC[C@H]3C2=O)cc1`, the cytotoxicity at 10 µM was -148%.
In the case of `Cc1noc([C@@]23CCO[C@@H]2CCN(CC2CCOCC2)C3)n1`, the cytotoxicity at 10 µM is -2.1%.
